Reference: ChEMBL document CHEMBL1123956, “Nitrosoureido nucleosides as potential inhibitors of nucleotide biosynthesis” (J Med Chem, 1988)
pIC50: −log10 of the molar value. Values joined by “and” are separate entries in the source; they are usually repeats but may differ in a detail not shown here. Equal entries are not always repeated.

What was measured:
[1] = (§1) Half life was measured at pH 7; assay type: ADME
Method in brief: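 Stability in pH 7 buffer, followed by HPLC; reported as half-life. The method is taken from an earlier paper.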

[2] = tested on: HEp-2; assay: Inhibition of colony formation of H.Ep-2 cells; assay type: functional, cell-based; details: Homo sapiens, read-out: I50
Method in brief: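 H.Ep.-2 cells exposed to drug over a 12-day period. Colony formation was scored against untreated controls, and I50 was taken as the concentration giving 50% inhibition.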

[3] = tested on: L1210; assay: Inhibition of proliferation of L1210 cells; assay type: functional, cell-based; details: Mus musculus, read-out: I50
Method in brief: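 L1210 cells in suspension culture with drug for 48 h. I50 was the concentration giving 50% inhibition of proliferation relative to controls.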

[4] = tested on: Mus musculus; assay: Percent increase in life span of p388 leukemia induced mice was determined at a dose of 100 mg/kg upon ip administration on days 1-5; assay type: functional; details: route intraperitoneal
Method in brief: (§2)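 Mice implanted with 10⁶ P388 leukemia cells were dosed intraperitoneally once daily on days 1-5 after implant. Activity is expressed as % increase in life span, and 30-day survivors were recorded.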

[5] = tested on: Mus musculus; assay: Percent increase in life span of p388 leukemia induced mice was determined at a dose of 200 mg/kg upon ip administration on days 1-5; assay type: functional; details: route intraperitoneal; method in brief: as §2
[6] = tested on: L1210; assay: Number of cells present measured with the Coulter counter(concuM); assay type: functional, Mus musculus
Method in brief: (§3)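 L1210 suspension cultures with agent for 30 min or 18 h, then a further 4 h with radiolabelled precursor. Cells were counted by Coulter counter and expressed as R, the count relative to the initial cell number (R = 1.0). R < 1.0 means a fall below the starting number; R > 1.0 means proliferation.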

[7] = tested on: L1210; assay: Size distribution of cells; assay type: functional, Mus musculus
Method in brief: (§4)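 L1210 suspension cultures with agent for 30 min or 18 h, then a 4-h labelling period. Size distribution was measured on a Model ZH Coulter Counter. The value is the instrument setting at the peak of cell size; higher settings mean larger cells.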

[8] = tested on: L1210; assay: Size distribution of cells (concuM); assay type: functional, Mus musculus; method in brief: as §4
[9] = tested on: L1210; assay: Number of cells present measured with the Coulter counter; assay type: functional, Mus musculus; method in brief: as §3
[10] = tested on: L1210; assay: percent synthesis of RNA in L1210 cells when incubated with compound for 18 h using […] as radioligand; assay type: functional, Mus musculus
Method in brief: (§5)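 RNA synthesis in L1210 suspension cultures preincubated with agent for 30 min or 18 h. [5-3H]Urd was then added, and incorporation into RNA was sampled hourly over 4 h. Values are 4-h incorporation as % of untreated control.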

[11] = tested on: L1210; assay: percent synthesis of DNA in L1210 cells when incubated with the compound for 30 min using […] as radioligand; assay type: functional, Mus musculus
Method in brief: (§6)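 DNA synthesis in L1210 suspension cultures preincubated with agent for 30 min or 18 h. [3H]dThd was then added to the medium, and incorporation into DNA was sampled at 1-h intervals over 4 h. Values are for the 4-h labelling period, as % of untreated control.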

[12] = tested on: L1210; assay: percent synthesis of RNA in L1210 cells when incubated with compound for 18 h using […] as radioligand (conc umol); assay type: functional, Mus musculus; method in brief: as §5
[13] = tested on: L1210; assay: percent synthesis of RNA in L1210 cells when incubated with compound for 30 min using […] as radioligand; assay type: functional, Mus musculus; method in brief: as §5
[14] = tested on: L1210; assay: percent synthesis of protein in L1210 cells when incubated with the compound for 18 hr using [3H]-L-Leu as radioligand; assay type: functional, Mus musculus
Method in brief: (§7)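 Protein synthesis in L1210 suspension cultures preincubated with agent for 30 min or 18 h. [4,5-3H]-L-leucine was then added, and incorporation into protein was sampled hourly over 4 h. Values are 4-h incorporation as % of untreated control.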

[15] = tested on: L1210; assay: percent synthesis of protein in L1210 cells when incubated with the compound for 18 hr uusing [3H]-L-Leu as radioligand; assay type: functional, Mus musculus; method in brief: as §7
[16] = tested on: L1210; assay: percent synthesis of DNA in L1210 cells when incubated with the compound for 18 h using […] as radioligand; assay type: functional, Mus musculus; method in brief: as §6
[17] = tested on: Mus musculus; assay: Percent increase in life span of p388 leukemia induced mice was determined at a dose of 25 mg/kg upon ip administration on days 1-5; assay type: functional; details: route intraperitoneal; method in brief: as §2
[18] = tested on: L1210; assay: percent synthesis of protein in L1210 cells when incubated with the compound for 30 min using [3H]L-Leu as radioligand; assay type: functional, Mus musculus; method in brief: as §7
[19] = as §1; assay type: ADME; remark: listed apart in the source
Method in brief: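 Stability in pH 7 buffer, with decomposition followed by HPLC and the half-life taken from it.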

[20] = tested on: L1210; assay: Number of cells present measured with the Coulter counter at 25 uM conc.; assay type: functional, Mus musculus; method in brief: as §3
[21] = tested on: L1210; assay: Number of cells present measured with the Coulter counter at 50 uM conc.; assay type: functional, Mus musculus; method in brief: as §3
[22] = tested on: L1210; assay: Size distribution of cells at 10 uM conc.; assay type: functional, Mus musculus; method in brief: as §4
[23] = tested on: L1210; assay: Size distribution of cells at 25 uM conc.; assay type: functional, Mus musculus; method in brief: as §4
[24] = tested on: L1210; assay: Size distribution of cells at 50 uM conc.; assay type: functional, Mus musculus; method in brief: as §4
[25] = tested on: L1210; assay: Number of cells present measured with the Coulter counter at 10 uM conc.; assay type: functional, Mus musculus; method in brief: as §3
[26] = tested on: L1210; assay: percent synthesis of DNA in L1210 cells when incubated with the compound for 30 min using […] as radioligand at 50 uM conc.; assay type: functional, Mus musculus; method in brief: as §6
[27] = tested on: L1210; assay: percent synthesis of DNA in L1210 cells when incubated with the compound for 18 h using […] as radioligand at 50 uM conc.; assay type: functional, Mus musculus; method in brief: as §6
[28] = tested on: L1210; assay: percent synthesis of DNA in L1210 cells when incubated with the compound for 18 hr using […] as radioligand at 25 uM conc.; assay type: functional, Mus musculus; method in brief: as §6
[29] = tested on: L1210; assay: percent synthesis of DNA in L1210 cells when incubated with the compound for 30 min using […] as radioligand at 10 uM conc.; assay type: functional, Mus musculus; method in brief: as §6
[30] = tested on: L1210; assay: percent synthesis of DNA in L1210 cells when incubated with the compound for 30 min using […] as radioligand at 25 uM conc.; assay type: functional, Mus musculus; method in brief: as §6
[31] = tested on: L1210; assay: percent synthesis of protein in L1210 cells when incubated with the compound for 30 min using [3H]L-Leu as radioligand at 10 uM conc.; assay type: functional, Mus musculus; method in brief: as §7
[32] = tested on: L1210; assay: percent synthesis of protein in L1210 cells when incubated with the compound for 30 min using [3H]L-Leu as radioligand at 25 uM conc.; assay type: functional, Mus musculus; method in brief: as §7
[33] = tested on: L1210; assay: percent synthesis of protein in L1210 cells when incubated with the compound for 30 min using [3H]L-Leu as radioligand at 50 uM conc.; assay type: functional, Mus musculus; method in brief: as §7
[34] = tested on: L1210; assay: percent synthesis of RNA in L1210 cells when incubated with compound for 18 h using […] as radioligand at 10 uM conc.; assay type: functional, Mus musculus; method in brief: as §5
[35] = tested on: L1210; assay: percent synthesis of RNA in L1210 cells when incubated with compound for 18 hr using […] as radioligand at 25 uM conc.; assay type: functional, Mus musculus; method in brief: as §5
[36] = tested on: L1210; assay: percent synthesis of RNA in L1210 cells when incubated with compound for 18 hr using […] as radioligand at 50 uM conc.; assay type: functional, Mus musculus; method in brief: as §5
[37] = tested on: L1210; assay: percent synthesis of RNA in L1210 cells when incubated with compound for 30 min using […] as radioligand at 10 uM conc.; assay type: functional, Mus musculus; method in brief: as §5
[38] = tested on: L1210; assay: percent synthesis of RNA in L1210 cells when incubated with compound for 30 min using [3H]dThd as radioligand at 25 uM conc.; assay type: functional, Mus musculus; details: in the assay text read “[5-3H]Urd” for “[3H]dThd”; method in brief: as §5
[39] = tested on: L1210; assay: percent synthesis of RNA in L1210 cells when incubated with compound for 30 min using [3H]dThd as radioligand at 50 uM conc.; assay type: functional, Mus musculus; details: in the assay text read “[5-3H]Urd” for “[3H]dThd”; method in brief: as §5
[40] = tested on: L1210; assay: percent synthesis of protein in L1210 cells when incubated with the compound for 18 hr using [3H]-L-Leu as radioligand at 10 uM conc.; assay type: functional, Mus musculus; method in brief: as §7
[41] = tested on: L1210; assay: percent synthesis of protein in L1210 cells when incubated with the compound for 18 hr using [3H]-L-Leu as radioligand at 25 uM conc.; assay type: functional, Mus musculus; method in brief: as §7
[42] = tested on: L1210; assay: percent synthesis of protein in L1210 cells when incubated with the compound for 18 hr using [3H]-L-Leu as radioligand at 50 uM conc.; assay type: functional, Mus musculus; method in brief: as §7
[43] = tested on: L1210; assay: percent synthesis of DNA in L1210 cells when incubated with the compound for 18 h using [3H]dUrd as radioligand at 10 uM conc.; assay type: functional, Mus musculus; details: in the assay text read “[3H]dThd” for “[3H]dUrd”; method in brief: as §6

CN(N=O)C(=O)Nc1ccc(NC(=O)C2OC(n3ccc(=O)[nH]c3=O)C(O)C2O)cc1 (stereo not drawn)
half-life [1]: 120 min
pIC50 [2]: 4.48
pIC50 [3]: < 4.05
ILS at 100 mg/kg [4]: 56%

Cc1cn(C2CC(O)C(C(=O)NCCN(N=O)C(=O)Nc3ccccc3)O2)c(=O)[nH]c1=O (stereo not drawn)
half-life [1]: 42 min
pIC50 [2]: 4.05
pIC50 [3]: < 4.05
ILS at 200 mg/kg [5]: 14%

O=NN(CCCl)C(=O)NCC1OC(n2ccc(=O)[nH]c2=O)CC1O (stereo not drawn)
half-life [1]: 240 min
pIC50 [2]: 4.85
Cell no [6]: 0.54
Cell size [7]: 60 and 82.5 and 75
Cell size [8]: 67.5 and 65 and 82.5
pIC50 [3]: 4.92
Cell no [9]: 1.06 and 1.08 and 1.09 and 0.77 and 0.99
Control [10]: 554% and 276%
Control [11]: 98% and 103% and 100%
Control [12]: 455%
Control [13]: 87% and 79% and 80%
Control [14]: 474% and 254%
Control [15]: 658%
Control [16]: 189% and 192% and 152%
ILS at 25 mg/kg [17]: 191%
Control [18]: 96% and 92% and 95%

O=NN(C(=O)NC1CCCCC1)C1CCCCC1
T1/2 [19]: 52.5 min

Cc1cn(C2CC(O)C(CNC(=O)N(CCCl)N=O)O2)c(=O)[nH]c1=O (stereo not drawn)
half-life [1]: 360 min
pIC50 [2]: 5.00
Cell no [20]: 1.08 and 0.92
Cell no [21]: 1.06 and 0.64
Cell size [22]: 60 and 80
Cell size [23]: 57.5 and 80
Cell size [24]: 55 and 85
pIC50 [3]: 5.30
Cell no [25]: 1.08 and 1.21
Control [26]: 85%
Control [27]: 147%
Control [28]: 171%
Control [29]: 108%
Control [30]: 98%
Control [31]: 83%
Control [32]: 99%
Control [33]: 111%
Control [34]: 217%
Control [35]: 374%
Control [36]: 539%
Control [37]: 85%
Control [38]: 88%
Control [39]: 87%
Control [40]: 257%
Control [41]: 455%
Control [42]: 597%
Control [43]: 145%
ILS at 25 mg/kg [17]: 135%
